{
  "source": "ChEMBL document CHEMBL4038305",
  "about": "“Benzoxaborole Antimalarial Agents. Part 5. Lead Optimization of Novel Amide Pyrazinyloxy Benzoxaboroles and Identification of a Preclinical Candidate” (J Med Chem, 2017)",
  "key": {"Plasmodium berghei [1]": {"test_system": "Plasmodium berghei", "test": "Antimalarial activity against Plasmodium berghei infected in Swiss Webster mouse assessed as mouse survival rate at 200 mg/kg administered once daily via oral gavage for 4 consecutive days beginning 1 hr after infection measured on day 17 post infection relative to control", "assay_type": "functional", "procedure,_shortened": "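P. berghei-infected erythrocytes taken from a previously infected mouse were injected intraperitoneally. Oral dosing, once daily for 4 consecutive days, began 1 h after infection, in polyethylene glycol 300/propylene glycol/water (55/25/20 by weight). Chloroquine at 30 mg/kg was the positive control, with a vehicle-only group. Percent survival was recorded daily from day 4 to day 20.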"}, "Plasmodium berghei [2]": {"test_system": "Plasmodium berghei", "test": "Antimalarial activity against Plasmodium berghei infected in Swiss Webster mouse assessed as mouse survival rate at 100 mg/kg administered once daily via oral gavage for 4 consecutive days beginning 1 hr after infection measured on day 19 post infection relative to control", "assay_type": "functional", "procedure,_shortened": "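Mice given an intraperitoneal injection of P. berghei-infected erythrocytes taken from a previously infected animal. Oral dosing once daily for 4 consecutive days, starting 1 h after infection. Vehicle: polyethylene glycol 300/propylene glycol/water (weight ratio 55/25/20). Percent survival recorded daily from day 4 to day 20. Chloroquine 30 mg/kg and vehicle-only groups served as controls.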"}, "[3]": {"test": "Cmax in Sprague-Dawley rat plasma at 5 mg/kg, po via gavage by HPLC/MS analysis", "assay_type": "ADME, organism-based", "design": "dose 5 mg/kg, route oral", "procedure,_shortened": "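Female CD-1 mice, male SD rats and beagle dogs received 5 mg/kg either iv or by oral gavage. Vehicle was PEG 300/propylene glycol/water (55/25/20, pH 6). Blood was sampled and drug measured by HPLC-MS/MS.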"}, "[4]": {"test": "Terminal half life in Sprague-Dawley rat at 5 mg/kg, po via gavage by HPLC/MS analysis", "assay_type": "ADME, organism-based", "settings": "in vivo, read-out: beta t1/2 (converted)"}, "Plasmodium falciparum [5]": {"test_system": "Plasmodium falciparum", "test": "Antimalarial activity against Plasmodium falciparum TM90C2A infected in human erythrocytes assessed as reduction in [3H]-hypoxanthine incorporation preincubated for 24 hrs followed by [3H]-hypoxanthine addition measured after 24 hrs by scintillation counting method", "assay_type": "functional, cell-based"}, "Plasmodium falciparum [6]": {"test_system": "Plasmodium falciparum", "test": "Antimalarial activity against Plasmodium falciparum 7G8 infected in human erythrocytes assessed as reduction in [3H]-hypoxanthine incorporation preincubated for 24 hrs followed by [3H]-hypoxanthine addition measured after 24 hrs by scintillation counting method", "assay_type": "functional, cell-based"}, "Plasmodium falciparum [7]": {"test_system": "Plasmodium falciparum", "test": "Antimalarial activity against Plasmodium falciparum FCB infected in human erythrocytes assessed as reduction in [3H]-hypoxanthine incorporation preincubated for 24 hrs followed by [3H]-hypoxanthine addition measured after 24 hrs by scintillation counting method", "assay_type": "functional, cell-based"}, "Plasmodium falciparum [8]": {"test_system": "Plasmodium falciparum", "test": "Antimalarial activity against intraerythrocytic stage of Plasmodium falciparum assessed as time required for maximal killing effect at 10 times IC50 preincubated for 24 hrs followed by [3H]-hypoxanthine addition measured after 24 hrs by scintillation counting method", "assay_type": "functional", "procedure,_shortened": "(§1)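 In vitro P. falciparum parasite reduction ratio assay run at 10×, 30× and 100× IC50. Derived parameters: lag phase (time to maximal killing), PRR (parasites killed per life cycle) and PCT99.9% (time to clear 99.9% of the initial parasite population).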"}, "Plasmodium falciparum [9]": {"test_system": "Plasmodium falciparum", "test": "Antimalarial activity against intraerythrocytic stage of Plasmodium falciparum assessed as time required for maximal killing effect at 30 times IC50 preincubated for 24 hrs followed by [3H]-hypoxanthine addition measured after 24 hrs by scintillation counting method", "assay_type": "functional", "procedure,_shortened": "as §1"}, "Plasmodium falciparum [10]": {"test_system": "Plasmodium falciparum", "test": "Antimalarial activity against intraerythrocytic stage of Plasmodium falciparum assessed as parasite reduction ratio at 100 times IC50 preincubated for 24 hrs followed by [3H]-hypoxanthine addition measured after 24 hrs by scintillation counting method", "assay_type": "functional", "procedure,_shortened": "as §1"}, "Salmonella typhimurium [11]": {"test_system": "Salmonella typhimurium", "test": "Genotoxicity in Salmonella typhimurium TA98 assessed as number of revertants per plate at 50 ug/plate in presence of rat liver S9 fraction by Ames test (reference value: 19 +/- 8)", "assay_type": "toxicity", "settings": "salmonella enterica subsp. enterica serovar typhimurium"}, "Salmonella typhimurium [12]": {"test_system": "Salmonella typhimurium", "test": "Genotoxicity in Salmonella typhimurium TA100 assessed as number of revertants per plate at 1.5 ug/plate in presence of rat liver S9 fraction by Ames test (reference value: 141 +/- 1)", "assay_type": "toxicity", "settings": "salmonella enterica subsp. enterica serovar typhimurium"}, "Salmonella typhimurium [13]": {"test_system": "Salmonella typhimurium", "test": "Genotoxicity in Salmonella typhimurium TA100 assessed as number of revertants per plate at 5000 ug/plate in presence of rat liver S9 fraction by Ames test (reference value: 141 +/- 1)", "assay_type": "toxicity", "settings": "salmonella enterica subsp. enterica serovar typhimurium"}, "Salmonella typhimurium [14]": {"test_system": "Salmonella typhimurium", "test": "Genotoxicity in Salmonella typhimurium TA1535 assessed as number of revertants per plate at 5 ug/plate in absence of rat liver S9 fraction by Ames test (reference value: 10 +/- 3)", "assay_type": "toxicity", "settings": "salmonella enterica subsp. enterica serovar typhimurium"}, "Salmonella typhimurium [15]": {"test_system": "Salmonella typhimurium", "test": "Genotoxicity in Salmonella typhimurium TA1535 assessed as number of revertants per plate at 150 ug/plate in presence of rat liver S9 fraction by Ames test (reference value: 10)", "assay_type": "toxicity", "settings": "salmonella enterica subsp. enterica serovar typhimurium"}, "Salmonella typhimurium [16]": {"test_system": "Salmonella typhimurium", "test": "Genotoxicity in Salmonella typhimurium TA1537 assessed as number of revertants per plate at 1.5 ug/plate in absence of rat liver S9 fraction by Ames test (reference value: 19 +/- 9)", "assay_type": "toxicity", "settings": "salmonella enterica subsp. enterica serovar typhimurium"}, "Salmonella typhimurium [17]": {"test_system": "Salmonella typhimurium", "test": "Genotoxicity in Salmonella typhimurium TA1537 assessed as number of revertants per plate at 5000 ug/plate in presence of rat liver S9 fraction by Ames test (reference value: 11 +/- 4)", "assay_type": "toxicity", "settings": "salmonella enterica subsp. enterica serovar typhimurium"}, "Escherichia coli [18]": {"test_system": "Escherichia coli", "test": "Genotoxicity in Escherichia coli WP2uvrA assessed as number of revertants per plate at 15 ug/plate in absence of rat liver S9 fraction by Ames test (reference value: 45 +/- 9)", "assay_type": "toxicity"}, "Escherichia coli [19]": {"test_system": "Escherichia coli", "test": "Genotoxicity in Escherichia coli WP2uvrA assessed as number of revertants per plate at 50 ug/plate in absence of rat liver S9 fraction by Ames test (reference value: 45 +/- 9)", "assay_type": "toxicity"}, "Escherichia coli [20]": {"test_system": "Escherichia coli", "test": "Genotoxicity in Escherichia coli WP2uvrA assessed as number of revertants per plate at 50 ug/plate in presence of rat liver S9 fraction by Ames test (reference value: 42 +/- 6)", "assay_type": "toxicity"}, "Lymphocyte [21]": {"test_system": "Lymphocyte", "test": "Genotoxicity in human lymphocytes assessed as replication index at 355.15 ug/mL after 28 hrs in absence of rat liver S9 fraction by micronucleus assay relative to control", "assay_type": "toxicity, cell-based", "procedure,_shortened": "(§2)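 Human lymphocytes exposed for 3 h with or without rat liver S9, or 28 h without S9, with 1% DMSO as vehicle control. Replication index = (binucleated + 2 × multinucleated cells)/total cells. Cytotoxicity (%) = 100 − (RI treated/RI vehicle) × 100.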"}, "Lymphocyte [22]": {"test_system": "Lymphocyte", "test": "Genotoxicity in human lymphocytes assessed as replication index at 40 ug/mL after 28 hrs in absence of rat liver S9 fraction by micronucleus assay relative to control", "assay_type": "toxicity, cell-based", "procedure,_shortened": "as §2"}, "Lymphocyte [23]": {"test_system": "Lymphocyte", "test": "Genotoxicity in human lymphocytes assessed as increase in frequency of micronucleated cells at 355.15 ug/mL after 3 hrs in absence of rat liver S9 fraction by micronucleus assay (reference value: 0.99%)", "assay_type": "toxicity, cell-based"}, "Lymphocyte [24]": {"test_system": "Lymphocyte", "test": "Genotoxicity in human lymphocytes assessed as increase in frequency of micronucleated cells at 355.15 ug/mL after 28 hrs in absence of rat liver S9 fraction by micronucleus assay (reference value: 0.74%)", "assay_type": "toxicity, cell-based"}, "Rattus norvegicus [25]": {"test_system": "Rattus norvegicus", "test": "Genotoxicity in rat assessed as change in polychromatic erythrocytes in bone marrow at 1000 mg/kg administered via oral gavage measured after 24 hrs post dose by micronucleus assay relative to control", "assay_type": "toxicity, organism-based", "settings": "in vivo"}, "Rattus norvegicus [26]": {"test_system": "Rattus norvegicus", "test": "Genotoxicity in rat assessed as micronucleated polychromatic erythrocytes in bone marrow at 500 mg/kg administered via oral gavage measured after 24 hrs post dose by micronucleus assay (reference value: 0.07 +/- 0.05%)", "assay_type": "toxicity, organism-based", "settings": "in vivo"}},
  "data": [
    {"smiles": "CCCC1(O)CN(C(=O)c2cnc(Oc3ccc4c(c3C)B(O)OC4)cn2)C1", "values": [
      {"measurement": "survival at 200 mg/kg", "setting": "Plasmodium berghei [1]", "result": 0, "unit": "%"}
    ]},
    {"smiles": "Cc1c(Oc2cnc(C(=O)N3CC(O)(C(C)C)C3)cn2)ccc2c1B(O)OC2", "values": [
      {"measurement": "survival at 100 mg/kg", "setting": "Plasmodium berghei [2]", "result": 80, "unit": "%"}
    ]},
    {"smiles": "Cc1c(Oc2cnc(C(=O)N3CC(C)(O)C3)cn2)ccc2c1B(O)OC2", "values": [
      {"measurement": "Cmax", "setting": "[3]", "result": 1700, "unit": "ng/mL"},
      {"measurement": "half-life", "setting": "[4]", "result": 5.2, "unit": "h"},
      {"measurement": "IC50", "setting": "Plasmodium falciparum [5]", "result": 64, "unit": "nM"},
      {"measurement": "IC50", "setting": "Plasmodium falciparum [6]", "result": 35, "unit": "nM"},
      {"measurement": "IC50", "setting": "Plasmodium falciparum [7]", "result": 66, "unit": "nM"},
      {"measurement": "Time", "setting": "Plasmodium falciparum [8]", "result": 0, "unit": "h"},
      {"measurement": "Time", "setting": "Plasmodium falciparum [9]", "result": 0, "unit": "h"},
      {"measurement": "log(ratio)", "setting": "Plasmodium falciparum [10]", "result": 4.9},
      {"measurement": "Activity", "setting": "Salmonella typhimurium [11]", "result": 17},
      {"measurement": "Activity", "setting": "Salmonella typhimurium [12]", "result": 150},
      {"measurement": "Activity", "setting": "Salmonella typhimurium [13]", "result": 31},
      {"measurement": "Activity", "setting": "Salmonella typhimurium [14]", "result": 8},
      {"measurement": "Activity", "setting": "Salmonella typhimurium [15]", "result": 15},
      {"measurement": "Activity", "setting": "Salmonella typhimurium [16]", "result": 15},
      {"measurement": "Activity", "setting": "Salmonella typhimurium [17]", "result": 9},
      {"measurement": "Activity", "setting": "Escherichia coli [18]", "result": 41},
      {"measurement": "Activity", "setting": "Escherichia coli [19]", "result": 35},
      {"measurement": "Activity", "setting": "Escherichia coli [20]", "result": 44},
      {"measurement": "Activity", "setting": "Lymphocyte [21]", "result": 33, "unit": "%"},
      {"measurement": "Activity", "setting": "Lymphocyte [22]", "result": 7, "unit": "%"},
      {"measurement": "Activity", "setting": "Lymphocyte [23]", "result": 0.85, "unit": "%"},
      {"measurement": "Activity", "setting": "Lymphocyte [24]", "result": 0.95, "unit": "%"},
      {"measurement": "Activity", "setting": "Rattus norvegicus [25]", "result": 0, "unit": "%"},
      {"measurement": "Activity", "setting": "Rattus norvegicus [26]", "result": 0.03, "unit": "%"}
    ]}
  ]
}
